The record followed here is ChEMBL document CHEMBL1134778, “Amino acid phosphoramidate monoesters of 3'-azido-3'-deoxythymidine: relationship between antiviral potency and intracellular metabolism” (J Med Chem, 2001).

Assay [1] is filed under the species Homo sapiens. The experiment in a line: Concentration required to kill 50% of PBMCs. Type of assay: functional, organism-based. Put shortly: (§1)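 Uninfected PHA-stimulated PBMCs or CEM cells plated at 2.5 × 10^5 cells/well with diluted drug. Incubated 6 days at 37 °C, 10% CO2. XTT/PMS added and incubated 4 h at 37 °C. Absorbance read at 450 nm, 630 nm reference.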

The species named for assay [2] is Homo sapiens. The experiment in a line: Effective concentration required to inhibit the replication of HIV-1 with no pretreatment of activated PBMCs. The class given is functional, organism-based. The essentials:
(§2)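 Uninfected PHA-stimulated PBMCs (2.5 × 10^5 cells/mL) given compound in ddH2O in triplicate for 2 h at 37 °C, then LAI/HIV-1 (5000 DPM/10^6 cells) added. In parallel cultures, cells were infected 3 h first and then treated. After 6 days at 37 °C, supernatant RT activity measured.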

Assay [3] is filed under the species Homo sapiens. The experiment in a line: Effective concentration required to inhibit the replication of HIV-1 by 50% in PMBCs in the absence of thymidine. Type of assay: functional, organism-based.
The species named for assay [4] is Homo sapiens. The assay can be described thus: Effective concentration required to inhibit the replication of HIV-1 with 2 hr pretreatment of activated PBMCs. Type of assay: functional, organism-based. The essentials: as §2
In assay [5] the test system is Human immunodeficiency virus 1. The assay can be described thus: Concentration required to inhibit HIV-1 replication by 50% in activated PBMCs.
The species entered for assay [6] is Homo sapiens. The assay can be described thus: Effective concentration of required to inhibit the replication of HIV-1 BY 50% in PMBCs from donor 2. Type of assay: functional, organism-based.
Assay [7] concerns Human immunodeficiency virus 1. The assay can be described thus: Concentration required to inhibit the production of proviral DNA in unactivated PBMCs.
Assay [8] is filed under the species Homo sapiens. The experiment in a line: Effective concentration required to inhibit the replication of HIV-1 by 50% in PMBCs in the presence of thymidine. The class given is functional, organism-based.
In assay [9] the test system is CCRF-CEM. The experiment in a line: Effective concentration of required to inhibit the replication of HIV-1 BY 50% in CEM cells. Type of assay: functional, cell-based. To be noted: Homo sapiens. Put shortly:
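PHA-stimulated CEM cells infected 3 h at 37 °C with LAI/HIV-1 (10 000 DPM RT activity/10^6 cells), then washed. Resuspended at 2.5 × 10^5 cells/mL in medium with 10 U/mL IL-2. Drugs in ddH2O added to duplicate or triplicate cultures. Held 6 days at 37 °C; supernatant p24 measured by ELISA.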

Assay [10] is filed under the species Homo sapiens. The assay can be described thus: (§3) Intracellular of AZT-TP concentrations in LAI/HIV-1 infected PMBCs was determined at a conc of 10 uM). The class given is functional, organism-based. The essentials: (§4)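 PHA-stimulated, LAI/HIV-1-infected PBMCs (donor 2) at 10^6 cells/mL, triplicate, given 10 µM compound ± 50 µM thymidine for 18 h at 37 °C. Cells washed, extracted in 60% methanol overnight at −20 °C, dried and reconstituted. AZT-TP quantified by inhibition of recombinant HIV-1 RT (poly(rA)-oligo(dT), 3H-TTP, 2 h at 37 °C) relative to AZT-TP standards; pmol/10^6 cells.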

The species entered for assay [11] is Homo sapiens. The assay can be described thus: Effective concentration of required to inhibit the replication of HIV-1 BY 50% in PMBCs from donor 1. The class given is functional, organism-based.
Assay [12] is filed under the species Homo sapiens. The assay is described as §3. The class given is functional, organism-based. Put shortly: as §4
The source holds these as a separate data set.

Another assay has as its system U1. The experiment in a line: Antiviral activity was determined in chronically infected U1 cell line with HIV-1. To be noted: Homo sapiens. The class given is functional, cell-based. The essentials:
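HIV-1 chronically infected U1 cells (1.5 × 10^5 cells/well) in RPMI 1640 with 10% FBS and 10 ng/mL TNF-α. Compound in ddH2O added to duplicate cultures. Incubated 48 h at 37 °C, 5% CO2. Supernatant p24gag measured by ELISA; XTT assay run on the remaining culture.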

Assay [13] can be described thus: Inhibition of AZT-MP production by cell free extracts of CEM cells. Type of assay: functional, Homo sapiens, CCRF-CEM. Further details: unit not given here. Put shortly: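 CEM cells (1.5 × 10^8) sonicated in 1 mL 20 mM Tris-HCl, 500 mM NaCl, pH 7.5. Lysate incubated with phosphoramidate and carbamate, each added from 10 mM stock, for 45 min at 37 °C, then stopped with methanol. AZT-MP quantified by RP-HPLC-RIA against a no-carbamate control. Mean of two experiments.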

Assay [14] has as its system CCRF-CEM. The assay can be described thus: Concentration required to kill 50% of CEM cells. The class given is functional, cell-based. The conditions noted are these: Homo sapiens. Put shortly:
as §1

For assay [15], the species on record is Homo sapiens. The assay can be described thus: Effective concentration required to inhibit the replication of HIV-1 in activated PBMCs. The class given is functional, organism-based. Put shortly: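 PBMCs held 2 days either resting (no PHA, no IL-2) or with 10 μg/mL PHA, then IL-2 10 U/mL. Nonadherent cells infected with LAI/HIV-1 (5000 DPM/10^6 cells) for 3 h and washed. Plated at 2.5 × 10^5 cells/mL, compounds added in triplicate, 6 days at 37 °C. Supernatant RT activity measured; proviral gag DNA by PCR normalised to IFN-β1.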

For assay [16], the species on record is Homo sapiens. The experiment in a line: Inhibition of Phosphoramidase activity with AZT L-amino acid carbamates. To be noted: concentration not given here. Type of assay: functional. Put shortly: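 CEM cells (1.5 × 10^8) sonicated in 1 mL 20 mM Tris-HCl, 500 mM NaCl, pH 7.5. Whole lysate incubated 45 min at 37 °C with phosphoramidate (from 10 mM water stock) and carbamate (from 10 mM DMSO stock), then stopped with methanol. AZT-MP quantified by RP-HPLC-RIA against a no-carbamate control. Mean of two experiments.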

Broadly, the IC50 is the concentration needed to halve the response being measured. In general, EC50 refers to the midpoint of the concentration-response curve. Regarding `Cc1cn([C@H]2C[C@H](N=[N+]=[N-])[C@@H](CO)O2)c(=O)[nH]c1=O` [ZIDOVUDINE], in the assay filed under Homo sapiens [1], the IC50 was over 100000 nM. The EC50 worked out at 10 nM in the assay filed under Homo sapiens [2]; 7 nM in the assay filed under Homo sapiens [3]; 15 nM in the assay filed under Homo sapiens [4]; 10 nM in assay [5]; 7 nM in the assay listed under Homo sapiens [6]; 300 nM in the assay listed under Homo sapiens [8]. In addition, the figures for the concentration giving a half-maximal response (EC50) in the assay with CCRF-CEM [9], in the assay filed under Homo sapiens [11] and in the assay with U1 were under 1 nM, 6 nM and 25000 nM, respectively. In assay [7], this molecule gave an IC100 of 0.01 µM. For the same molecule, the Concentration (pM (10e6*cells)-1) in the assay listed under Homo sapiens [10] was found to be 0.69; in the assay filed under Homo sapiens [12], 1.37.
`COC(=O)[C@@H](Cc1c[nH]c2ccccc12)NP(=O)(O)OC[C@H]1O[C@@H](n2cc(C)c(=O)[nH]c2=O)C[C@@H]1N=[N+]=[N-].COC(=O)[C@H](Cc1c[nH]c2ccccc12)NC(=O)OC[C@H]1O[C@@H](n2cc(C)c(=O)[nH]c2=O)C[C@@H]1N=[N+]=[N-]` [listing 1 of 2 here] returned an Activity in [13] of 2.56.
As to `CNC(=O)[C@@H](Cc1c[nH]c2ccccc12)NP(=O)(O)OC[C@H]1O[C@@H](n2cc(C)c(=O)[nH]c2=O)C[C@@H]1N=[N+]=[N-]`, the IC50 in the assay listed under Homo sapiens [1] and with CCRF-CEM [14] was over 100000 nM throughout. Besides, the EC50 in the assay filed under Homo sapiens [6] was 180 nM; in the assay listed under Homo sapiens [11], 400 nM.
Consider `COC(=O)[C@H](Cc1ccccc1)NP(=O)(O)OC[C@H]1O[C@@H](n2cc(C)c(=O)[nH]c2=O)C[C@@H]1N=[N+]=[N-]`, for which the IC50 in the assay filed under Homo sapiens [1] and with CCRF-CEM [14] was over 100000 nM each time. Moreover, the EC50 in the assay listed under Homo sapiens [2] was 15000 nM; in the assay filed under Homo sapiens [3], 15000 nM; in the assay filed under Homo sapiens [4], 1000 nM; in the assay filed under Homo sapiens [15], over 100000 nM; in the assay listed under Homo sapiens [6], 15000 nM; in the assay listed under Homo sapiens [8], over 100000 nM. Moreover, the EC50 was under 1 nM in the assay with CCRF-CEM [9], 30000 nM in the assay listed under Homo sapiens [11] and 25000 nM with U1. The Activity in assay [13] amounted to 6.3. Also, the IC100 in [7] is over 100 µM.
In general, inhibition refers to how much of the control response was suppressed. In the assay listed under Homo sapiens [16], `COC(=O)[C@H](Cc1ccccc1)NC(=O)OC[C@H]1O[C@@H](n2cc(C)c(=O)[nH]c2=O)C[C@@H]1N=[N+]=[N-].COC(=O)[C@H](Cc1ccccc1)NP(=O)(O)OC[C@H]1O[C@@H](n2cc(C)c(=O)[nH]c2=O)C[C@@H]1N=[N+]=[N-]` [listing 1 of 2 here] registered an inhibition of 99.6%.
As to `COC(=O)[C@H](Cc1ccccc1)NC(=O)OC[C@H]1O[C@@H](n2cc(C)c(=O)[nH]c2=O)C[C@@H]1N=[N+]=[N-].COC(=O)[C@H](Cc1ccccc1)NP(=O)(O)OC[C@H]1O[C@@H](n2cc(C)c(=O)[nH]c2=O)C[C@@H]1N=[N+]=[N-]` [listing 2 of 2 here], the Activity in [13] was 0.03.
Consider `COC(=O)[C@H](C)NP(=O)(O)OC[C@H]1O[C@@H](n2cc(C)c(=O)[nH]c2=O)C[C@@H]1N=[N+]=[N-]`, for which the IC50 in the assay listed under Homo sapiens [1] and in the assay on CCRF-CEM [14] was over 100000 nM each time. The EC50 in the assay filed under Homo sapiens [6] was found to be 30 nM; in the assay listed under Homo sapiens [11], 50 nM.
`COC(=O)[C@@H](Cc1c[nH]c2ccccc12)NP(=O)(O)OC[C@H]1O[C@@H](n2cc(C)c(=O)[nH]c2=O)C[C@@H]1N=[N+]=[N-].COC(=O)[C@H](Cc1c[nH]c2ccccc12)NC(=O)OC[C@H]1O[C@@H](n2cc(C)c(=O)[nH]c2=O)C[C@@H]1N=[N+]=[N-]` [listing 2 of 2 here]: in the assay listed under Homo sapiens [16], the inhibition turned out to be 60%.
